Laboratory results published in publication PMC3448790 (Biochemistry, 2012).
Entries after “also recorded” stand apart in the source; their conditions may differ. Where a SMILES comes first, the peptide text is derived from it.

How the values were obtained:
human erythrocyte ghosts [1] = test: Ektacytometry of resealed ghosts; format: cell-based; conditions: 6 or 15 μM cyclic peptide resealed; elongation index vs shear stress
How it was run: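 Washed human red cells from ACD-anticoagulated volunteer blood, with buffy coat and plasma removed, were suspended in PBS/5 mM glucose/2 mM MgCl2 with cyclized test peptide or without (control). Cells were flash-frozen in liquid N2 for 40 s, thawed at room temperature, then resealed 45 min at 37°C. Ghosts were washed in PBS/glucose/0.5% BSA and assessed by ektacytometry as elongation index under gradually increasing shear stress.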

human erythrocyte ghosts [2] = test: Peptide resealing into red cells, morphology by light microscopy; format: cell-based; conditions: peptide 0, 6, 12 or 30 μM resealed 45 min at 37°C; 100x oil immersion

CSCC[C@@H]1NC(=O)[C@H](C(C)C)NC(=O)[C@H](CC(C)C)NC(=O)[C@H](CCC(=O)O)NC(=O)[C@@H](N)CSSC[C@@H](C(=O)O)NC(=O)[C@H](CC(C)C)NC(=O)[C@H](CCC(=O)O)NC(=O)[C@H](CCC(N)=O)NC(=O)[C@H](CC(N)=O)NC(=O)[C@H](CCCCN)NC(=O)[C@H](CCC(=O)O)NC(=O)[C@H](CC(=O)O)NC1=O [cyclized peptide] (HELM PEPTIDE1{C.E.L.V.M.D.E.K.N.Q.E.L.C}$PEPTIDE1,PEPTIDE1,1:R3-13:R3$$$V2.0; N-terminus and C-terminus assumed)
effect on membrane deformability (in words) (human erythrocyte ghosts [1]): compromised membrane deformability
effect on red cell membrane morphology (in words) (human erythrocyte ghosts [2]): membrane blebbing and a gradual decrease in membrane surface area; also recorded: extensive vesiculation at higher peptide concentrations
